In brackets after ≈: the same amount, converted by molar mass.
Key:
Format in all cases: functional
[1] = test system: Staphylococcus aureus; experiment: Antimicrobial activity against Staphylococcus aureus MTCC 96 after 24 hrs by microdilution method; conditions: MTCC 96, 24 h
In short: (§1)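 The minimal inhibitory concentration was determined by dilution, alongside minimal bactericidal concentration for bacterial strains and minimal fungicidal concentration for fungal strains. Tests were run in six replicates, and the value is the mean of at least three determinations.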

[2] = test system: Fusarium oxysporum; experiment: Antimicrobial activity against Fusarium oxysporum MTCC 284 after 48 hrs by microdilution method; conditions: MTCC 284, 48 h; in short: as §1
[3] = test system: Fusarium verticillioides; experiment: Antimicrobial activity against Fusarium moniliforme MTCC 156 at 100 ug/ml after 48 hrs by disc diffusion method; conditions: MTCC 156, 48 h, read-out: DIZ
In short: (§2)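 Agar diffusion read-out is the diameter of the inhibition zone in mm. Each test was run in six replicates and reported as mean ± standard deviation, taken from at least three determinations.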

[4] = test system: Bacillus cereus; experiment: Antimicrobial activity against Bacillus cereus MTCC 8372 after 24 hrs by microdilution method; conditions: MTCC 8372, 24 h; in short: as §1
[5] = test system: Aspergillus flavus; experiment: Antimicrobial activity against Aspergillus flavus MTCC 873 at 50 ug/ml after 48 hrs by disc diffusion method; conditions: MTCC 873, 48 h, read-out: DIZ; in short: as §2
[6] = test system: Fusarium verticillioides; experiment: Antimicrobial activity against Fusarium moniliforme MTCC 156 at 50 ug/ml after 48 hrs by disc diffusion method; conditions: MTCC 156, 48 h, read-out: DIZ; in short: as §2
[7] = test system: Fusarium verticillioides; experiment: Antimicrobial activity against Fusarium moniliforme MTCC 156 after 48 hrs by microdilution method; conditions: MTCC 156, 48 h; in short: as §1
[8] = test system: Aspergillus niger; experiment: Antimicrobial activity against Aspergillus niger MTCC 281 after 48 hrs by microdilution method; conditions: MTCC 281, 48 h; in short: as §1
[9] = test system: Escherichia coli; experiment: Antimicrobial activity against Escherichia coli MTCC 724 at 50 ug/ml after 24 hrs by disc diffusion method; conditions: MTCC 724, 24 h, read-out: DIZ; in short: as §2
[10] = test system: Bacillus cereus; experiment: Antimicrobial activity against Bacillus cereus MTCC 8372 at 50 ug/ml after 24 hrs by disc diffusion method; conditions: MTCC 8372, 24 h, read-out: DIZ; in short: as §2
[11] = test system: Aspergillus niger; experiment: Antimicrobial activity against Aspergillus niger MTCC 281 at 100 ug/ml after 48 hrs by disc diffusion method; conditions: MTCC 281, 48 h, read-out: DIZ; in short: as §2
[12] = test system: Aspergillus niger; experiment: Antimicrobial activity against Aspergillus niger MTCC 281 at 50 ug/ml after 48 hrs by disc diffusion method; conditions: MTCC 281, 48 h, read-out: DIZ; in short: as §2
[13] = test system: Staphylococcus aureus; experiment: Antimicrobial activity against Staphylococcus aureus MTCC 96 at 100 ug/ml after 24 hrs by disc diffusion method; conditions: MTCC 96, 24 h, read-out: DIZ; in short: as §2
[14] = test system: Aspergillus flavus; experiment: Antimicrobial activity against Aspergillus flavus MTCC 873 after 48 hrs by microdilution method; conditions: MTCC 873, 48 h; in short: as §1
[15] = test system: Bacillus cereus; experiment: Antimicrobial activity against Bacillus cereus MTCC 8372 at 100 ug/ml after 24 hrs by disc diffusion method; conditions: MTCC 8372, 24 h, read-out: DIZ; in short: as §2
[16] = test system: Klebsiella pneumoniae; experiment: Antimicrobial activity against Klebsiella pneumoniae MTCC 3384 at 50 ug/ml after 24 hrs by disc diffusion method; conditions: MTCC 3384, 24 h, read-out: DIZ; in short: as §2
[17] = test system: Staphylococcus aureus; experiment: Antimicrobial activity against Staphylococcus aureus MTCC 96 at 50 ug/ml after 24 hrs by disc diffusion method; conditions: MTCC 96, 24 h, read-out: DIZ; in short: as §2
[18] = test system: Klebsiella pneumoniae; experiment: Antimicrobial activity against Klebsiella pneumoniae MTCC 3384 after 24 hrs by microdilution method; conditions: MTCC 3384, 24 h; in short: as §1
[19] = test system: Escherichia coli; experiment: Antimicrobial activity against Escherichia coli MTCC 724 at 100 ug/ml after 24 hrs by disc diffusion method; conditions: MTCC 724, 24 h, read-out: DIZ; in short: as §2
[20] = test system: Fusarium oxysporum; experiment: Antimicrobial activity against Fusarium oxysporum MTCC 284 at 100 ug/ml after 48 hrs by disc diffusion method; conditions: MTCC 284, 48 h, read-out: DIZ; in short: as §2
[21] = test system: Aspergillus flavus; experiment: Antimicrobial activity against Aspergillus flavus MTCC 873 at 100 ug/ml after 48 hrs by disc diffusion method; conditions: MTCC 873, 48 h, read-out: DIZ; in short: as §2
[22] = test system: Klebsiella pneumoniae; experiment: Antimicrobial activity against Klebsiella pneumoniae MTCC 3384 at 100 ug/ml after 24 hrs by disc diffusion method; conditions: MTCC 3384, 24 h, read-out: DIZ; in short: as §2
[23] = test system: Escherichia coli; experiment: Antimicrobial activity against Escherichia coli MTCC 724 after 24 hrs by microdilution method; conditions: MTCC 724, 24 h; in short: as §1
[24] = test system: Fusarium oxysporum; experiment: Antimicrobial activity against Fusarium oxysporum MTCC 284 at 50 ug/ml after 48 hrs by disc diffusion method; conditions: MTCC 284, 48 h, read-out: DIZ; in short: as §2

| MIC [1] [µg/mL] | MIC [2] [µg/mL] | MIC [4] [µg/mL] | MIC [18] [µg/mL] | MIC [23] [µg/mL] | Compound | MBC [1] [µg/mL] | MFC [2] [µg/mL] | zone of inhibition at 100 µg/mL [3] [mm] | MBC [4] [µg/mL] | zone of inhibition at 50 µg/mL [5] [mm] | zone of inhibition at 50 µg/mL [9] [mm] | zone of inhibition at 50 µg/mL [10] [mm] | zone of inhibition at 100 µg/mL [13] [mm] | zone of inhibition at 100 µg/mL [15] [mm] | zone of inhibition at 50 µg/mL [16] [mm] | zone of inhibition at 50 µg/mL [17] [mm] | MBC [18] [µg/mL] | zone of inhibition at 100 µg/mL [19] [mm] | zone of inhibition at 100 µg/mL [22] [mm] | MBC [23] [µg/mL] | other results |
| --- | --- | --- | --- | --- | --- | --- | --- | --- | --- | --- | --- | --- | --- | --- | --- | --- | --- | --- | --- | --- | --- |
| 40 (≈ 137 µM) | 45 (≈ 154 µM) | 40 (≈ 137 µM) | 35 (≈ 120 µM) | 35 (≈ 120 µM) | Cc1c(C(=O)NN)c(-c2ccccc2)nn1-c1ccccc1 | 250 (≈ 855 µM) | 270 (≈ 924 µM) | 6 | 260 (≈ 889 µM) | 2 | 9 | 4 | 9 | 6 | 5 | 2 | 230 (≈ 787 µM) | 11 | 8 | 240 (≈ 821 µM) | zone of inhibition at 50 µg/mL [6]: 4 mm; MFC [7]: 280 µg/mL (≈ 958 µM); MIC [7]: 50 µg/mL (≈ 171 µM); MFC [8]: 260 µg/mL (≈ 889 µM); MIC [8]: 45 µg/mL (≈ 154 µM); zone of inhibition at 100 µg/mL [11]: 8 mm; zone of inhibition at 50 µg/mL [12]: 2 mm; MFC [14]: 275 µg/mL (≈ 941 µM); MIC [14]: 40 µg/mL (≈ 137 µM); zone of inhibition at 100 µg/mL [20]: 8 mm; zone of inhibition at 100 µg/mL [21]: 6 mm; zone of inhibition at 50 µg/mL [24]: 3 mm |
| 20 (≈ 35.8 µM) | 25 (≈ 44.8 µM) | 20 (≈ 35.8 µM) | 20 (≈ 35.8 µM) | 20 (≈ 35.8 µM) | COc1cc(-c2nnc(-c3c(-c4cc(OC)c(OC)c(OC)c4)nn(-c4ccccc4)c3C)o2)cc(OC)c1OC | 150 (≈ 269 µM) | 220 (≈ 394 µM) | 22 | 160 (≈ 286 µM) | 18 | 21 | 12 | 24 | 23 | 11 | 10 | 155 (≈ 277 µM) | 36 | 21 | 150 (≈ 269 µM) | zone of inhibition at 50 µg/mL [6]: 12 mm; MFC [7]: 225 µg/mL (≈ 403 µM); MIC [7]: 25 µg/mL (≈ 44.8 µM); MFC [8]: 225 µg/mL (≈ 403 µM); MIC [8]: 25 µg/mL (≈ 44.8 µM); zone of inhibition at 100 µg/mL [11]: 25 mm; zone of inhibition at 50 µg/mL [12]: 11 mm; MFC [14]: 215 µg/mL (≈ 385 µM); MIC [14]: 30 µg/mL (≈ 53.7 µM); zone of inhibition at 100 µg/mL [20]: 21 mm; zone of inhibition at 100 µg/mL [21]: 23 mm; zone of inhibition at 50 µg/mL [24]: 14 mm |
| 25 (≈ 59 µM) | 40 (≈ 94.5 µM) | 25 (≈ 59 µM) | 25 (≈ 59 µM) | 25 (≈ 59 µM) | Cc1c(-c2nnc(-c3ccc([N+](=O)[O-])cc3)o2)c(-c2ccccc2)nn1-c1ccccc1 | 190 (≈ 449 µM) | 275 (≈ 649 µM) | 8 | 200 (≈ 472 µM) | 3 | 11 | 6 | 10 | 14 | 7 | 5 | 185 (≈ 437 µM) | 20 | 10 | 180 (≈ 425 µM) | zone of inhibition at 50 µg/mL [6]: 6 mm; MFC [7]: 290 µg/mL (≈ 685 µM); MIC [7]: 50 µg/mL (≈ 118 µM); MFC [8]: 280 µg/mL (≈ 661 µM); MIC [8]: 45 µg/mL (≈ 106 µM); zone of inhibition at 100 µg/mL [11]: 11 mm; zone of inhibition at 50 µg/mL [12]: 2 mm; MFC [14]: 290 µg/mL (≈ 685 µM); MIC [14]: 55 µg/mL (≈ 130 µM); zone of inhibition at 100 µg/mL [20]: 8 mm; zone of inhibition at 100 µg/mL [21]: 12 mm; zone of inhibition at 50 µg/mL [24]: 6 mm |

| Compound | MIC [1] [µg/mL] | MIC [2] [µg/mL] | MIC [4] [µg/mL] | MIC [18] [µg/mL] | MIC [23] [µg/mL] | MBC [1] [µg/mL] | MFC [2] [µg/mL] | zone of inhibition at 100 µg/mL [3] [mm] | MBC [4] [µg/mL] | zone of inhibition at 50 µg/mL [5] [mm] | zone of inhibition at 50 µg/mL [9] [mm] | zone of inhibition at 50 µg/mL [10] [mm] | zone of inhibition at 100 µg/mL [13] [mm] | zone of inhibition at 100 µg/mL [15] [mm] | zone of inhibition at 50 µg/mL [16] [mm] | zone of inhibition at 50 µg/mL [17] [mm] | MBC [18] [µg/mL] | zone of inhibition at 100 µg/mL [19] [mm] | zone of inhibition at 100 µg/mL [22] [mm] | MBC [23] [µg/mL] | other results |
| --- | --- | --- | --- | --- | --- | --- | --- | --- | --- | --- | --- | --- | --- | --- | --- | --- | --- | --- | --- | --- | --- |
| CN(C)[C@@H]1C(O)=C(C(N)=O)C(=O)[C@@]2(O)C(O)=C3C(=O)c4c(O)cccc4[C@@](C)(O)[C@H]3C[C@@H]12 [TETRACYCLINE] | 10 (≈ 22.5 µM) |  | 4 (≈ 9 µM) | 8 (≈ 18 µM) | 12 (≈ 27 µM) | 120 (≈ 270 µM) |  |  | 120 (≈ 270 µM) |  | 18 | 10 | 20 | 21 | 12 | 9 | 120 (≈ 270 µM) | 30 | 20 | 120 (≈ 270 µM) |  |

From ChEMBL document CHEMBL3098013, “Novel pyrazole integrated 1,3,4-oxadiazoles: synthesis, characterization and antimicrobial evaluation” (2014)
